This note sets out measurements from ChEMBL document CHEMBL4387707, “Structure-Activity Relationships for Itraconazole-Based Triazolone Analogues as Hedgehog Pathway Inhibitors” (J Med Chem, 2019).

For orientation: IC50 means the point on the concentration scale where inhibition reaches its midpoint. As a reminder, the GI50 is the concentration at which growth is held to half of that of the control.

One data set addresses Protein smoothened (Mus musculus, UniProt P56726). Put plainly: Inhibition of smo-mediated hedgehog signaling pathway in mouse ASZ001 cells assessed as decrease in Gli1 mRNA expression after 48 hrs by qPCR method. The data set is classed as cell-based. Summed up:
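Gli1 mRNA measured by qPCR after 48 h incubation with compound, normalized to actin as internal control. Concentrations judged cytotoxic (by visual assessment and/or a significant drop in actin expression) were excluded from analysis. IC50 given as mean ± SEM of at least two separate experiments, each in triplicate.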
For orientation: Real-time PCR tracks product formation cycle by cycle.

The nature of data set [1]: Kinetic solubility of the compound in PBS at pH 7.4 by UPLC-MS/MS analysis. The data set is classed as physicochemical. Particulars: read-out: Kinetic_solubility.
The next data set addresses Cytochrome P450 3A4 (Homo sapiens, UniProt P08684). Kind of data set: Inhibition of CYP3A4 (unknown origin) using midazolam as substrate by UPLC-MS/MS analysis. The data set is classed as ADME.
Data set [2] has as its target Voltage-gated inwardly rectifying potassium channel KCNH2 (Homo sapiens, UniProt Q12809). Kind of data set: Inhibition of human ERG.
Data set [3] is described as follows: Intrinsic clearance in human liver microsomes at 1 uM by UPLC-MS/MS analysis. The data set is classed as ADME, Microsome. A general note: Microsomes from liver hold many membrane-bound enzymes, among them those of drug oxidation.
The next data set relates to Medulloblastoma cell. Put plainly: Antiproliferative activity against medulloblastoma cells derived from conditional patched knockout mouse after 48 hrs by [3H]-thymidine incorporation assay. The data set is classed as functional. Summed up: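 Cells are MERP medulloblastoma cells isolated from Math1-Cre-ER;Ptcfl/fl mouse tumors and cultured in vitro. Compounds were incubated for 48 h before the growth read-out. GI50 is the mean ± SEM of at least two separate experiments, each run in triplicate.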

Data set [4] in a line: Half life in human liver microsomes at 1 uM by UPLC-MS/MS analysis. The data set is classed as ADME, Microsome.
For a further data set, the species on record is Mus musculus. Kind of data set: Antiproliferative activity against mouse ASZ001 cells measured after 48 hrs by MTS/PMS assay. The data set is classed as functional, cell-based.

In brackets after ≈: the same amount, converted by molar mass. Activity calls are given as the source filed them. The rule behind the calls is not given here. A value given as a limit tells only on which side of the number the result lay.

Protein smoothened, sequence (P56726 whole entry): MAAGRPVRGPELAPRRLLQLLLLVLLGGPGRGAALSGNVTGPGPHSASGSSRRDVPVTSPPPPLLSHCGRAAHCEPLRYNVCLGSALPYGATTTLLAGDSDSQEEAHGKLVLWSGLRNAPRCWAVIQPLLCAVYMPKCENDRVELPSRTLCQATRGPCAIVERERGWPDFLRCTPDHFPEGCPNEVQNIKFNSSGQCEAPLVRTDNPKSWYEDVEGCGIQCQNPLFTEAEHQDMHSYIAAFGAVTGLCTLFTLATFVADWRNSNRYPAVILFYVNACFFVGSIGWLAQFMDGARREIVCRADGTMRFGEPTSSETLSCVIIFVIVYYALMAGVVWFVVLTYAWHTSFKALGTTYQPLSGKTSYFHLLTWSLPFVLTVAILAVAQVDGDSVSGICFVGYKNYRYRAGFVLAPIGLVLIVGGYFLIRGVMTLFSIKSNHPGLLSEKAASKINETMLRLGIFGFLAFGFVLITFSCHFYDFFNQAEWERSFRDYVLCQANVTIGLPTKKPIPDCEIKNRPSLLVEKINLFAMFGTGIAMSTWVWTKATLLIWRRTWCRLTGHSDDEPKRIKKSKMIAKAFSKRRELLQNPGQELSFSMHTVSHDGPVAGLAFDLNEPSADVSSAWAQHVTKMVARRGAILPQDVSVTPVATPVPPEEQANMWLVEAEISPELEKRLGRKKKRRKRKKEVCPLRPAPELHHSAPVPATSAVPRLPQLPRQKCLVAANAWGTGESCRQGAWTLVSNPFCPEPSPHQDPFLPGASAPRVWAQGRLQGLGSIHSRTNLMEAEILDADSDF
Voltage-gated inwardly rectifying potassium channel KCNH2, sequence (Q12809 whole entry): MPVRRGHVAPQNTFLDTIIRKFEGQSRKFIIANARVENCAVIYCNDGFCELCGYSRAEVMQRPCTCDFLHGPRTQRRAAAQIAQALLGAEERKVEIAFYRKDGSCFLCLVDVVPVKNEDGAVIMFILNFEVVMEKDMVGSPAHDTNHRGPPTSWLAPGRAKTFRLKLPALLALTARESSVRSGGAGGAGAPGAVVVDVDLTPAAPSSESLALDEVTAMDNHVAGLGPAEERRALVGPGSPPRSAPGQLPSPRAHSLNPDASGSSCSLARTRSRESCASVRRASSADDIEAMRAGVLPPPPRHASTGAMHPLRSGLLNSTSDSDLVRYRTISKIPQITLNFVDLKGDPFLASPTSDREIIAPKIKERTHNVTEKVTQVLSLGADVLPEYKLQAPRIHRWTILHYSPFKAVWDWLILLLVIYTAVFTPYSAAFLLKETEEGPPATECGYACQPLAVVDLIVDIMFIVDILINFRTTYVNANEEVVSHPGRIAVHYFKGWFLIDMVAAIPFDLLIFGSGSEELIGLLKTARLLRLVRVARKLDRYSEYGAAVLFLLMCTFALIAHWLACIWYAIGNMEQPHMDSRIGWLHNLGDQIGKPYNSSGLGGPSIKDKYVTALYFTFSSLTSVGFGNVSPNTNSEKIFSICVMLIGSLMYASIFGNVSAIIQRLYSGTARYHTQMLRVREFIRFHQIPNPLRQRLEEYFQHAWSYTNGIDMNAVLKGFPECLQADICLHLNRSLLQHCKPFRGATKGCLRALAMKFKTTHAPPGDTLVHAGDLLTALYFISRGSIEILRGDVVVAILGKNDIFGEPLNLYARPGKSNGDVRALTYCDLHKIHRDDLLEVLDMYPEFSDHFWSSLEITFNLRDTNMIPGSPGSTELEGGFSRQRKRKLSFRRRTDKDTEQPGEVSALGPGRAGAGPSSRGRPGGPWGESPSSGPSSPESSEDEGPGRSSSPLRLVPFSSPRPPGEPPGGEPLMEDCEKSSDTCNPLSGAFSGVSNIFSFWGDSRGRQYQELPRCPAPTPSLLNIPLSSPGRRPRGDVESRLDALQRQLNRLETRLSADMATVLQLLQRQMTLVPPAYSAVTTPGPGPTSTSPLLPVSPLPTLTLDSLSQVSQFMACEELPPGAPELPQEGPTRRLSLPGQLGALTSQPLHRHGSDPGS
Cytochrome P450 3A4, sequence (P08684 whole entry): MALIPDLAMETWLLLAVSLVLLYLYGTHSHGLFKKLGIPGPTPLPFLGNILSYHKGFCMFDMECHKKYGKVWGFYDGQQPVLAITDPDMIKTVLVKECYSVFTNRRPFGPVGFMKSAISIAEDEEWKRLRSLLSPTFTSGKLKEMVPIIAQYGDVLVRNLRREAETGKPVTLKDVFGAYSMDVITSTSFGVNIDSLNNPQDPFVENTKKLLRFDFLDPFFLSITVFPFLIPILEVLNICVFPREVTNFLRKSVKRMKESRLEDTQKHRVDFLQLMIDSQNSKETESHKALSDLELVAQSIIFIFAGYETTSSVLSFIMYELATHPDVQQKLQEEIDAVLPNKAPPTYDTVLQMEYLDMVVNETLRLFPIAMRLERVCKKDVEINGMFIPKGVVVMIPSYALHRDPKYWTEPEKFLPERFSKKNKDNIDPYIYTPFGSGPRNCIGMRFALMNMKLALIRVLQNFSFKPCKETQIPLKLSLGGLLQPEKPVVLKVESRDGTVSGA

Regarding `C[C@@]1(c2ccc(Cl)cc2Cl)OC[C@@H](COc2ccc(N3CCN(c4ccc(NC(=O)c5ccncc5)cc4)CC3)cc2)O1`, the IC50 at Protein smoothened is > 10 µM.

`C[C@@]1(c2ccc(Cl)cc2Cl)OC[C@@H](COc2ccc(N3CCN(c4ccc(NC(=O)c5ccccn5)cc4)CC3)cc2)O1`: the IC50 on Protein smoothened is > 10 µM.

As for `COc1cccc(C(=O)Nc2ccc(N3CCN(c4ccc(OC[C@@H]5CO[C@](C)(c6ccc(Cl)cc6Cl)O5)cc4)CC3)cc2)c1`, at Protein smoothened, the IC50 was determined as 5.7 µM.

Turning to `C[C@@]1(c2ccc(Cl)cc2Cl)OC[C@@H](COc2ccc(N3CCN(c4ccc(N)cc4)CC3)cc2)O1`, the 50% inhibitory concentration (IC50) on Protein smoothened worked out at 0.92 µM.

With `CC[C@@H](C)n1ncn(-c2ccc(N3CCN(c4ccc(OC[C@@H]5CO[C@@](C)(c6ccc(Cl)cc6Cl)O5)cc4)CC3)cc2)c1=O` (relative stereo), the solubility kinetic in data set [1] is 1560 nM (≈ 996 ng/mL). For the same compound, the IC50 at Cytochrome P450 3A4 was found to be 1.02 µM.

Regarding `C[C@]1(c2ccc(Cl)cc2Cl)OC[C@@H](COc2ccc(N3CCN(c4ccc(NC(=O)c5cccc(Cl)c5)cc4)CC3)cc2)O1`, on Protein smoothened, the half-inhibitory concentration (IC50) is > 10 µM.

On to `CCC(C)n1ncn(-c2ccc(N3CCN(c4ccc(OCC5COC(Cn6cncn6)(c6ccc(Cl)cc6Cl)O5)cc4)CC3)cc2)c1=O` (configuration not stated) [ITRACONAZOLE], for which the “inhibition (INH)” value in data set [2] is on record as < 1%.

In the case of `C[C@@]1(c2ccc(Cl)cc2Cl)OC[C@@H](COc2ccc(N3CCN(c4ccc([N+](=O)[O-])cc4)CC3)cc2)O1`, the IC50 at Protein smoothened came to 0.31 µM.

`C[C@@]1(c2ccc(Cl)cc2Cl)OC[C@@H](COc2ccc(N3CCN(c4ccc(NC(=O)c5cccc(O)c5)cc4)CC3)cc2)O1`: the CLH in data set [3] was < 3 µL/min/mg. In addition, the solubility kinetic in data set [1] was 1.4 nM (≈ 0.888 ng/mL). In the data set on Medulloblastoma cell, this compound registered a GI50 of 2.8 µM. For the same compound, the t1/2 in data set [4] is > 231 min. The “inhibition (INH)” value in data set [2] is given as 1.2%. For the same compound, the half-maximal inhibitory concentration (IC50) on Cytochrome P450 3A4 was > 30 µM.

Consider `C[C@]1(c2ccc(Cl)cc2Cl)OC[C@@H](COc2ccc(N3CCN(c4ccc(N)cc4)CC3)cc2)O1`, for which the IC50 at Protein smoothened stood at 0.39 µM.

For the compound `C[C@]1(c2ccc(Cl)cc2Cl)OC[C@@H](COc2ccc(N3CCN(c4ccc(NC(=O)c5ccc6ccccc6c5)cc4)CC3)cc2)O1`, the IC50 at Protein smoothened was > 10 µM.

As to `C[C@@]1(c2ccc(Cl)cc2Cl)OC[C@@H](COc2ccc(N3CCN(c4ccc(-n5cn[nH]c5=O)cc4)CC3)cc2)O1`, the IC50 on Protein smoothened stood at 0.14 µM.

As for `C[C@]1(c2ccc(Cl)cc2Cl)OC[C@@H](COc2ccc(N3CCN(c4ccc(NC(=O)c5ccccc5O)cc4)CC3)cc2)O1`, at Protein smoothened, the IC50 came to 2.2 µM.

For the compound `C[C@]1(c2ccc(Cl)cc2Cl)OC[C@@H](COc2ccc(N3CCN(c4ccc(NC(=O)NN)cc4)CC3)cc2)O1`, the solubility kinetic in data set [1] came out at 1.4 nM (≈ 0.801 ng/mL). Halving of growth in the data set with Medulloblastoma cell (GI50) required 2.8 µM. In data set [4], this compound returned a t1/2 of 11.5 min. At Cytochrome P450 3A4, the IC50 was > 30 µM.

For `C[C@]1(c2ccc(Cl)cc2Cl)OC[C@@H](COc2ccc(N3CCN(c4ccc(NC(=O)c5ccc(O)cc5)cc4)CC3)cc2)O1`, the IC50 on Protein smoothened was found to be 3 µM.

For `C[C@@]1(c2ccc(Cl)cc2Cl)OC[C@@H](COc2ccc(N3CCN(c4ccc(NC(=O)NN)cc4)CC3)cc2)O1`, the solubility kinetic in data set [1] amounted to 9.3 nM (≈ 5.32 ng/mL). In the data set with Medulloblastoma cell, this compound displayed a GI50 of 0.5 µM. Besides, the t1/2 in data set [4] is recorded as 20.1 min. The “inhibition (INH)” value in data set [2] is listed as 2.2%. For the same compound, on Cytochrome P450 3A4, the concentration for half-maximal inhibition (IC50) is > 30 µM.

Turning to `C[C@@]1(c2ccc(Cl)cc2Cl)OC[C@@H](COc2ccc(N3CCN(c4ccc(NC(=O)c5ccccc5O)cc4)CC3)cc2)O1`, the IC50 on Protein smoothened was > 10 µM.

In the case of `CC(=O)c1cccc(C(=O)Nc2ccc(N3CCN(c4ccc(OC[C@@H]5CO[C@](C)(c6ccc(Cl)cc6Cl)O5)cc4)CC3)cc2)c1`, the solubility kinetic in data set [1] is 1.4 nM (≈ 0.925 ng/mL). In addition, the t1/2 in data set [4] worked out at 11.4 min. For the same compound, in the data set listed under Mus musculus, the outcome was Active. For the same compound, the “inhibition (INH)” value in data set [2] was < 1%. Moreover, the IC50 against Cytochrome P450 3A4 was > 30 µM.

Turning to `C[C@@]1(c2ccc(Cl)cc2Cl)OC[C@@H](COc2ccc(N3CCN(c4ccc(NC(=O)c5ccc(O)cc5)cc4)CC3)cc2)O1`, the IC50 at Protein smoothened is > 10 µM.

With `C[C@]1(c2ccc(Cl)cc2Cl)OC[C@@H](COc2ccc(N3CCN(c4ccc(NC(=O)c5ccoc5)cc4)CC3)cc2)O1`, the IC50 on Protein smoothened was > 10 µM.

Turning to `C[C@@]1(c2ccc(Cl)cc2Cl)OC[C@@H](COc2ccc(N3CCN(c4ccc(NC(=O)c5cccnc5)cc4)CC3)cc2)O1`, in data set [1], the solubility kinetic amounted to 4.2 nM (≈ 2.6 ng/mL). In the data set on Medulloblastoma cell, the 50% growth inhibitory concentration (GI50) was > 10 µM. The compound further displayed a t1/2 in data set [4] of 59.9 min. At Cytochrome P450 3A4, the concentration for half-maximal inhibition (IC50) was > 30 µM.

`C[C@@]1(c2ccc(Cl)cc2Cl)OC[C@@H](COc2ccc(N3CCN(c4ccc(NC(=O)c5ccc6ccccc6c5)cc4)CC3)cc2)O1`: the half-maximal inhibitory concentration (IC50) on Protein smoothened is > 10 µM.

Regarding `C[C@]1(c2ccc(Cl)cc2Cl)OC[C@@H](COc2ccc(N3CCN(c4ccc(NC(=O)c5ccncc5)cc4)CC3)cc2)O1`, the half-maximal inhibitory concentration (IC50) on Protein smoothened is > 10 µM.

Consider `C[C@]1(c2ccc(Cl)cc2Cl)OC[C@@H](COc2ccc(N3CCN(c4ccc(-n5cn[nH]c5=O)cc4)CC3)cc2)O1`, for which, at Protein smoothened, the IC50 was found to be 0.21 µM.

In the case of `CC[C@@H](C)n1ncn(-c2ccc(N3CCN(c4ccc(OC[C@@H]5CO[C@](C)(c6ccc(Cl)cc6Cl)O5)cc4)CC3)cc2)c1=O` (relative stereo), in data set [1], the solubility kinetic was 800 nM (≈ 511 ng/mL). Also, at Cytochrome P450 3A4, the IC50 was > 20 µM.

For `C[C@]1(c2ccc(Cl)cc2Cl)OC[C@@H](COc2ccc(N3CCN(c4ccc([N+](=O)[O-])cc4)CC3)cc2)O1`, the IC50 at Protein smoothened is 0.26 µM.

`C[C@]1(c2ccc(Cl)cc2Cl)OC[C@@H](COc2ccc(N3CCN(c4ccc(NC(=O)c5cccc(O)c5)cc4)CC3)cc2)O1`: in data set [1], the solubility kinetic was found to be 1.6 nM (≈ 1.02 ng/mL). In addition, the GI50 in the data set on Medulloblastoma cell was found to be 0.35 µM. In data set [4], the t1/2 is given as 19.9 min. In addition, the outcome in the data set listed under Mus musculus was Active. Further, the “inhibition (INH)” value in data set [2] was < 1%. The compound further displayed an IC50 at Cytochrome P450 3A4 of 11.4 µM.

Consider `C[C@]1(c2ccc(Cl)cc2Cl)OC[C@@H](COc2ccc(N3CCN(c4ccc(NC(=O)c5ccccc5)cc4)CC3)cc2)O1`, for which the IC50 at Protein smoothened is > 10 µM.

With `C[C@]1(c2ccc(Cl)cc2Cl)OC[C@@H](COc2ccc(N3CCN(c4ccc(NC(=O)c5cccnc5)cc4)CC3)cc2)O1`, the solubility kinetic in data set [1] turned out to be 6.9 nM (≈ 4.27 ng/mL). Besides, the GI50 in the data set with Medulloblastoma cell is 1.1 µM. This compound also came in with a t1/2 in data set [4] of 8.9 min. Also, the “inhibition (INH)” value in data set [2] is given as < 1%. Besides, on Cytochrome P450 3A4, the IC50 was > 20 µM.

Take `C[C@@]1(c2ccc(Cl)cc2Cl)OC[C@@H](COc2ccc(N3CCN(c4ccc(NC(=O)c5ccccc5)cc4)CC3)cc2)O1`: the IC50 on Protein smoothened was > 10 µM.

For `C[C@]1(c2ccc(Cl)cc2Cl)OC[C@@H](COc2ccc(N3CCN(c4ccc(NC(=O)c5ccccn5)cc4)CC3)cc2)O1`, the IC50 at Protein smoothened turned out to be 3.9 µM.

In the case of `C[C@]1(c2ccc(Cl)cc2Cl)OC[C@@H](COc2ccc(N3CCN(c4ccc(NC(=O)c5ccsc5)cc4)CC3)cc2)O1`, the 50% inhibitory concentration (IC50) at Protein smoothened was > 10 µM.
